Test results: ChEMBL document CHEMBL1132488, “On the bioactive conformation of NAN-190 (1) and MP3022 (2), 5-HT(1A) receptor antagonists” (J Med Chem, 1999)
pKi: −log10 of the molar value.

What was measured:
[1] = biological target: T1, 5-hydroxytryptamine receptor 1A (Rattus norvegicus, UniProt P19327); experiment: Ability to displace [3H]8-OH-DPAT from 5-hydroxytryptamine 1A receptor
T1 sequence (P19327 whole entry): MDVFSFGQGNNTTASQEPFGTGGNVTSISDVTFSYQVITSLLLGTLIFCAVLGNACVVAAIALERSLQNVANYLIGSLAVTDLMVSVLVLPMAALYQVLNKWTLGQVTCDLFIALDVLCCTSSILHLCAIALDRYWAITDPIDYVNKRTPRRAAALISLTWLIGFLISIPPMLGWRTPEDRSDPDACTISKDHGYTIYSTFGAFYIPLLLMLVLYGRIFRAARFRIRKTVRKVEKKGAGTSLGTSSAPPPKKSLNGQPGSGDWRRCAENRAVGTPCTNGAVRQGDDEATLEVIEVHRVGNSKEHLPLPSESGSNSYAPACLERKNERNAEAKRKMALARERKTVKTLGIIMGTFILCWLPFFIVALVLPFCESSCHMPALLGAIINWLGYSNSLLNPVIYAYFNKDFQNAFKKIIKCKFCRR
How it was run: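 Rat hippocampal membranes, [3H]8-OH-DPAT radioligand. Ki from at least three competition experiments, each with 10–14 drug concentrations run in triplicate. Ki calculated with the Cheng–Prusoff equation.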

Rattus norvegicus [2] = experiment: Induction of LLR(lower lip retraction) by the compound in rats at a dose of 16 mg/kg; assay type: functional
How it was run: (§1)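 Male Wistar rats, groups of 6, given compound alone ip as 1% Tween 80 suspension. Lower incisor visibility scored 0/0.5/1 at 15, 30 and 45 min after dosing, summed (max 3 per rat). Mean ± SEM versus vehicle, Newman–Keuls test; ED50 with range.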

Rattus norvegicus [3] = species on record: Rattus norvegicus; experiment: Effect on 8-OH-DAPT- induced behavioral syndrome(FT: forepaw treading) by the compound in reserpine pretreated rats at a dose of 8.; assay type: functional
How it was run: (§2)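 Reserpinized male Wistar rats (reserpine 1 mg/kg sc, 18 h before), groups of 6. Compound given ip in 1% Tween 80 60 min before 8-OH-DPAT 5 mg/kg sc. FBP/FT rated 0–3 at 3, 6, 9, 12 and 15 min after agonist, summed (max 15). Mean ± SEM; Newman–Keuls test; ED50 with range.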

Rattus norvegicus [4] = species on record: Rattus norvegicus; experiment: Dose inhibiting 8-OH-DPAT-induced behavioral syndrome(FBP: flat body posture) by the compound in reserpine pretreated rats.
Rattus norvegicus [5] = species on record: Rattus norvegicus; experiment: Induction of behavioral syndrome(FBP: flat body posture) by the compound in reserpine pretreated rats at a dose of 2.; assay type: functional
How it was run: (§3)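 Male Wistar rats (260–300 g), groups of 6, given reserpine 1 mg/kg sc 18 h before test. Compounds given ip as 1% Tween 80 suspension. FBP and FT rated 0–3 in 45-s sessions every 3 min, starting 3 min after dosing. Score summed over 5 periods (max 15 per symptom). Mean ± SEM; Newman–Keuls test.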

Rattus norvegicus [6] = species on record: Rattus norvegicus; experiment: Induction of behavioral syndrome(FBP: flat body posture) by the compound in reserpine pretreated rats at a dose of 4.; assay type: functional
How it was run: (§4)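 Male Wistar rats (260–300 g) were given reserpine 1 mg/kg sc in saline 18 h before testing. Test compound was then given alone ip as a 1% Tween 80 suspension (2 mL/kg). FBP and FT were each scored 0–3 and summed (maximum 15). n=6 per group; mean ± SEM; Newman–Keuls test.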

Rattus norvegicus [7] = experiment: Effect on 8-OH-DPAT-Induced LLR(lower lip retraction) in rats at a dose of 8 mg/kg; assay type: functional
How it was run: (§5)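 Male Wistar rats, groups of 6. Compound given ip in 1% Tween 80 45 min before 8-OH-DPAT 1 mg/kg sc. Lower incisor visibility scored 0/0.5/1 at 15, 30 and 45 min after agonist, summed (max 3). Mean ± SEM; Newman–Keuls test; ED50 with range.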

Rattus norvegicus [8] = species on record: Rattus norvegicus; experiment: Dose Inducing behavioral syndrome(FT: forepaw treading) by the compound in reserpine pretreated rats.; assay type: functional; how it was run: as §3
Rattus norvegicus [9] = species on record: Rattus norvegicus; experiment: Induction of behavioral syndrome(FT: forepaw treading) by the compound in reserpine pretreated rats at a dose of 2.; assay type: functional
Rattus norvegicus [10] = species on record: Rattus norvegicus; experiment: Effect on 8-OH-DAPT- induced behavioral syndrome(FBP: flat body posture) by the compound in reserpine pretreated rats at a dose of 4.; assay type: functional; how it was run: as §2
Rattus norvegicus [11] = species on record: Rattus norvegicus; experiment: Induction of behavioral syndrome(FBP: flat body posture) by the compound in reserpine pretreated rats at a dose of 8.; assay type: functional; how it was run: as §4
Rattus norvegicus [12] = experiment: Effect on 8-OH-DPAT-Induced LLR(lower lip retraction) in rats at a dose of 4 mg/kg; assay type: functional; how it was run: as §5
Rattus norvegicus [13] = species on record: Rattus norvegicus; experiment: Effect on 8-OH-DAPT- induced behavioral syndrome(FBP: flat body posture) by the compound in reserpine pretreated rats at a dose of 2.; assay type: functional
Rattus norvegicus [14] = species on record: Rattus norvegicus; experiment: Effect on 8-OH-DAPT- induced behavioral syndrome(FBP: flat body posture) by the compound in reserpine pretreated rats at a dose of 8.; assay type: functional; how it was run: as §2
Rattus norvegicus [15] = species on record: Rattus norvegicus; experiment: Induction of behavioral syndrome(FT: forepaw treading) by the compound in reserpine pretreated rats at a dose of 4.; assay type: functional; how it was run: as §4
Rattus norvegicus [16] = species on record: Rattus norvegicus; experiment: Effective dose of the required to inhibit symptoms produced by 8-OH-DPAT; assay type: functional; how it was run: as §2
Rattus norvegicus [17] = species on record: Rattus norvegicus; experiment: Effect on 8-OH-DAPT- induced behavioral syndrome(FT: forepaw treading) by the compound in reserpine pretreated rats at a dose of 4.; assay type: functional; how it was run: as §2
Rattus norvegicus [18] = species on record: Rattus norvegicus; experiment: Effect on 8-OH-DAPT- induced behavioral syndrome(FT: forepaw treading) by the compound in reserpine pretreated rats at a dose of 2.; assay type: functional
Rattus norvegicus [19] = experiment: Effect on 8-OH-DPAT-Induced LLR(lower lip retraction) in rats at a dose of 16 mg/kg; assay type: functional; how it was run: as §5
Rattus norvegicus [20] = species on record: Rattus norvegicus; experiment: Induction of behavioral syndrome(FT: forepaw treading) by the compound in reserpine pretreated rats at a dose of 8.; assay type: functional; how it was run: as §4
Rattus norvegicus [21] = experiment: Induction of LLR(lower lip retraction) by the compound in rats at a dose of 8 mg/kg; assay type: functional; how it was run: as §1
Rattus norvegicus [22] = experiment: Induction of LLR(lower lip retraction) by the compound in rats at a dose of 4 mg/kg; assay type: functional; how it was run: as §1
Rattus norvegicus [23] = species on record: Rattus norvegicus; experiment: Effect on 8-OH-DAPT- induced behavioral syndrome(FT: forepaw treading) by the compound in reserpine pretreated rats at a dose of 8; FT mean score; assay type: functional; how it was run: as §2
Rattus norvegicus [24] = species on record: Rattus norvegicus; experiment: Induction of behavioral syndrome(FBP: flat body posture) by the compound in reserpine pretreated rats at a dose of 8; FBP mean score; assay type: functional; how it was run: as §4
Rattus norvegicus [25] = experiment: Effect on 8-OH-DPAT-Induced LLR(lower lip retraction) in rats at a dose of 16 mg/kg; LLR score; assay type: functional; how it was run: as §5
Rattus norvegicus [26] = species on record: Rattus norvegicus; experiment: Effect on 8-OH-DAPT- induced behavioral syndrome(FBP: flat body posture) by the compound in reserpine pretreated rats at a dose of 8; FBP mean score; assay type: functional; how it was run: as §2
Rattus norvegicus [27] = experiment: Induction of LLR(lower lip retraction) by the compound in rats at a dose of 16 mg/kg; LLR score; assay type: functional; how it was run: as §1
Rattus norvegicus [28] = species on record: Rattus norvegicus; experiment: Effect on 8-OH-DAPT- induced behavioral syndrome(FT: forepaw treading) by the compound in reserpine pretreated rats at a dose of 16; FT mean score; assay type: functional; how it was run: as §2
Rattus norvegicus [29] = experiment: Induction of LLR(lower lip retraction) by the compound in rats at a dose of 4 mg/kg; LLR score; assay type: functional; how it was run: as §1
Rattus norvegicus [30] = species on record: Rattus norvegicus; experiment: Effect on 8-OH-DAPT- induced behavioral syndrome(FBP: flat body posture) by the compound in reserpine pretreated rats at a dose of 16; FBP mean score; assay type: functional; how it was run: as §2
Rattus norvegicus [31] = species on record: Rattus norvegicus; experiment: Induction of behavioral syndrome(FT: forepaw treading) by the compound in reserpine pretreated rats at a dose of 16; FT mean score; assay type: functional; how it was run: as §4
Rattus norvegicus [32] = experiment: Effect on 8-OH-DPAT-Induced LLR(lower lip retraction) in rats at a dose of 4 mg/kg; LLR score; assay type: functional; how it was run: as §5
Rattus norvegicus [33] = experiment: Induction of LLR(lower lip retraction) by the compound in rats at a dose of 8 mg/kg; LLR score; assay type: functional; how it was run: as §1
Rattus norvegicus [34] = species on record: Rattus norvegicus; experiment: Effect on 8-OH-DAPT- induced behavioral syndrome(FT: forepaw treading) by the compound in reserpine pretreated rats at a dose of 4; FT mean score; assay type: functional; how it was run: as §2
Rattus norvegicus [35] = species on record: Rattus norvegicus; experiment: Induction of behavioral syndrome(FBP: flat body posture) by the compound in reserpine pretreated rats at a dose of 16; FBP mean score; assay type: functional; how it was run: as §3
Rattus norvegicus [36] = species on record: Rattus norvegicus; experiment: Induction of behavioral syndrome(FBP: flat body posture) by the compound in reserpine pretreated rats at a dose of 4; FBP mean score; assay type: functional; how it was run: as §4
Rattus norvegicus [37] = species on record: Rattus norvegicus; experiment: Induction of behavioral syndrome(FT: forepaw treading) by the compound in reserpine pretreated rats at a dose of 8; FT mean score; assay type: functional; how it was run: as §4
Rattus norvegicus [38] = species on record: Rattus norvegicus; experiment: Dose Inducing behavioral syndrome(FBP: flat body posture) by the compound in reserpine pretreated rats; assay type: functional; how it was run: as §3
Rattus norvegicus [39] = species on record: Rattus norvegicus; experiment: Induction of behavioral syndrome(FT: forepaw treading) by the compound in reserpine pretreated rats at a dose of 4; FT mean score; assay type: functional; how it was run: as §4
Rattus norvegicus [40] = species on record: Rattus norvegicus; experiment: Effect on 8-OH-DAPT- induced behavioral syndrome(FBP: flat body posture) by the compound in reserpine pretreated rats at a dose of 4; FBP mean score; assay type: functional; how it was run: as §2
Rattus norvegicus [41] = experiment: Effect on 8-OH-DPAT-Induced LLR(lower lip retraction) in rats at a dose of 8 mg/kg; LLR score; assay type: functional; how it was run: as §5

O=C1c2ccccc2C(=O)N1CCCCN1CCc2ccccc2C1
pKi [1]: 6.45

COc1ccccc1N1CCN(CCCCN2C(=O)[C@H]3CCCC[C@H]3C2=O)CC1
LLR score (Rattus norvegicus [2]): 0.8
FT mean score (Rattus norvegicus [3]): 0.5
ED50 (Rattus norvegicus [4]): 3.2 mg/kg
FBP mean score (Rattus norvegicus [5]): 0.1
FBP mean score (Rattus norvegicus [6]): 0.2
LLR score (Rattus norvegicus [7]): 1.3
ED50 (Rattus norvegicus [8]): 2.6 mg/kg
FT mean score (Rattus norvegicus [9]): 0.2
FBP mean score (Rattus norvegicus [10]): 6.7
FBP mean score (Rattus norvegicus [11]): 0.2
LLR score (Rattus norvegicus [12]): 1.7
FBP mean score (Rattus norvegicus [13]): 8.3
FBP mean score (Rattus norvegicus [14]): 5.5
FT mean score (Rattus norvegicus [15]): 0.2
ED50 (Rattus norvegicus [16]): 7.5 mg/kg
FT mean score (Rattus norvegicus [17]): 3.5
FT mean score (Rattus norvegicus [18]): 3.8
LLR score (Rattus norvegicus [19]): 0.7
FT mean score (Rattus norvegicus [20]): 0.2
LLR score (Rattus norvegicus [21]): 0.5
pKi [1]: 8.40
LLR score (Rattus norvegicus [22]): 0.5

O=C1[C@H]2CCCC[C@H]2C(=O)N1C1CCC(N2CCc3ccccc3C2)CC1 (stereo not given in full)
pKi [1]: 5.80

COc1ccccc1N1CCN(CCCn2nnc3ccccc32)CC1
FT mean score (Rattus norvegicus [23]): 3.7
FBP mean score (Rattus norvegicus [24]): 0.2
ED50 (Rattus norvegicus [8]): 5.2 mg/kg
LLR score (Rattus norvegicus [25]): 0.9
FBP mean score (Rattus norvegicus [26]): 8
LLR score (Rattus norvegicus [27]): 0.6
FT mean score (Rattus norvegicus [28]): 2.6
LLR score (Rattus norvegicus [29]): 0
ED50 (Rattus norvegicus [16]): 6.5 mg/kg
FBP mean score (Rattus norvegicus [30]): 6.1
FT mean score (Rattus norvegicus [31]): 0.1
LLR score (Rattus norvegicus [32]): 1.1
LLR score (Rattus norvegicus [33]): 0.1
FT mean score (Rattus norvegicus [34]): 5.8
FBP mean score (Rattus norvegicus [35]): 0.1
FBP mean score (Rattus norvegicus [36]): 0.2
FT mean score (Rattus norvegicus [37]): 0.2
ED50 (Rattus norvegicus [38]): 10.5 mg/kg
FT mean score (Rattus norvegicus [39]): 0.2
FBP mean score (Rattus norvegicus [40]): 11.5
LLR score (Rattus norvegicus [41]): 0.7
